Compounds with a hit are over-represented: about 2.9% of the library has one in this group of screens.
Efflux pump mplx – blocks antifungal efflux pumps in multiplex yeast assay. inhibition, % at 10 µM. AID 485275. 0.44% of 330,000 active. S. cerevisiae Candida pump triplex, Nile Red efflux;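 active means plate passing quality check with inhibition over a set limit, or well fluorescence over plate mean plus 4 SD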;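 further: Nile Red retained in pooled yeast measured as flow cytometry median fluorescence; 0% = buffer negative control and 100% = Enniatin B positive control; higher means more Nile Red kept so more efflux inhibition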
MC4R antag cAMP – antagonists of human melanocortin 4 receptor (MC4R) | P32245 | MC4R-expressing cells, MTII-stimulated cAMP, LANCE TR-FRET | inhibition, % at 6.5 µM | 0.48% of 360,000 active | AID 540295;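 active means inhibition above its plate's cutoff, the mean of tested wells on that plate plus 3 SD, cut at about 29% in these data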;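 further: 0% = Melanotan II alone and 100% = Melanotan II plus saturating MCL0020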
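material = U2OS cells stably expressing human melanocortin 4 receptor (MC4R) | also added = Melanotan II challenge | dosing = single nominal compound dose of 6.5 µM | detection = TR-FRET with Eu-cAMP and labeled anti-cAMP, 671 nm | replication = singlicate | timing = compound 30 min, challenge 1 h, detection 1 h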
GalR3 antag – human GalR3 antagonism | HEK293 GalR3-CNG cAMP membrane potential fluorescence; galR3 body fused to GalR1 C-terminus | O60755 | AID 651719 | 0.44% of 360,000 active | inhibition, % at 3 µM;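 active means inhibition above the screen-wide average plus 3 SD, cut at about 13% in these data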;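 further: forskolin and galanin both at EC90 stimulate the cells; cAMP rise reported by CNG channel membrane potential dye signal; 0% = forskolin plus galanin with DMSO and 100% = forskolin alone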
Target sequence (O60755 1-299 limits assumed): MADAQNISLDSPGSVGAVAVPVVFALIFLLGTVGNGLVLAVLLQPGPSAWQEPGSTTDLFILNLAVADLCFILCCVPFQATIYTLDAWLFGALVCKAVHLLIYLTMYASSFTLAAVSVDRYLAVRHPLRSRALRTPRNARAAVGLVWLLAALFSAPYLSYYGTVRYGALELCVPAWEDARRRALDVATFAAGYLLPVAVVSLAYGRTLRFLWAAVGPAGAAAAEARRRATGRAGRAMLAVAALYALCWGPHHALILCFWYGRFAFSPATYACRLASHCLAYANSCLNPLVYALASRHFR
H9c2 TAG inh – triacylglycerol accumulation inhibition | inhibition, % at 12.5 µM | 0.66% of 230,000 active | H9c2 cells, Nile Red lipid (TAG) fluorescence; cells loaded with 200 µM oleic acid | AID 651582;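 active means pattern-corrected inhibition of lipid staining of at least 50% with the nuclear-stain viability signal not falling by more than 50%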;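 further: 0% = DMSO wells and 100% = triacsin C control wells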
MC4R barr agon – human MC4R agonism via beta-arrestin. P32245. U2OS MC4R beta-arrestin complementation, luminescence; percent of melanotan II response, DMSO zero. activation, % at 8.9 µM. 0.98% of 360,000 active;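 active means activation above a per-plate cutoff, the mean activation of sample wells on that plate plus 3 SD, cut at about 8% in these data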
Calb FLC – affects C. albicans growth with fluconazole; C. albicans CaCi-2 (fluconazole-resistant clinical isolate) + fluconazole, Alamar Blue growth, 48 h; growth inhibition, % (no concentration beside the values); 0.57% of 300,000 active;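 active means growth inhibition above about 58% in most replicates, limit read from the data, passing the limit was not always enough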;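 further: all wells also contain fluconazole at 8 µg/ml as a sub-toxic cotreatment; 0% = median of DMSO wells and 100% = median of geldanamycin control wells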
The depositor's hits bear a star; . = no result given.

SMILES | Efflux pump mplx | MC4R antag cAMP | GalR3 antag | H9c2 TAG inh | MC4R barr agon | Calb FLC
O=c1c2c3nc4ccccc4nc3n(-c3ccc4c(c3)OCCO4)c2ncn1C1CCCC1 | 0 | 8 | -4 | 64* | -4 | .
O=C(O)c1cc2c(cc1NC(=O)c1ccccc1OC(F)F)OCCCO2 | 0 | 5 | -8 | . | 0 | 0
COc1ccc(CC(=O)Nc2ccc(-c3nnc(-c4ccccc4)o3)cc2)cc1OC | 1 | 13 | . | . | 1 | 5
CCCNC(=O)c1ccc2c(=O)c(O)c(-c3ccc(F)cc3)[nH]c2c1 | 0 | 7 | . | 17 | 0 | 89*
O=c1c2cc(Cl)ccc2nc(-c2ccccc2)n1O | 0 | -7 | -6 | 1 | -2 | 3
Cc1cc(O)c(/C=N/Nc2ccc(Cl)cc2)c(=O)o1 | 0 | -2 | 2 | 2 | -1 | 87*
O=C(N[C@H](C(=O)N1CCC[C@H]1C(=O)NCCc1ccccc1Cl)c1ccccc1)c1ccc(Cl)cc1Cl | . | . | -6 | . | . | .
Cc1cc(C)nc(Nc2nc(-c3ccccc3)cs2)n1 | 0 | -3 | -4 | -2 | 0 | -1
COC(=O)C1=C(C)N(Cc2ccccc2C(F)(F)F)C(=NCc2ccc3c(c2)OCO3)NC1c1ccc(C(F)(F)F)cc1 (configuration not stated) | . | . | -8 | . | . | .
O=c1c2cc(Br)ccc2nc(-c2ccc([N+](=O)[O-])cc2)n1O | 0 | -9 | -4 | 9 | -4 | 110*
COc1ccc(NC(=O)c2ccc3[nH]c(C)c(C)c3c2)c(OC)c1 | 0 | 17 | -11 | . | 2 | -2
CCNC(=S)NNC(=O)c1cc(-c2cccc(C)c2)nc2ccccc12 | 0 | 3 | -4 | . | -2 | 116*
O=C(CN1C(=O)CCC1=O)NNc1ccc2ccccc2c1 | 0 | 10 | -6 | -15 | -2 | 100*
Cc1cccc(CN2CCN(C3CN(Cc4cn(Cc5ccc(Cl)cc5)nn4)S(=O)(=O)C3)CC2)c1 (configuration not stated) | . | . | -1 | . | . | .
Cc1ccc(-c2nn(-c3ccccc3)cc2CNCc2ccccc2)cc1 | 0 | 0 | -5 | . | 9.5* | 3
CCc1ccc(/C=C2/SC(=S)N(CCCC(=O)Nc3ccccc3C(=O)O)C2=O)cc1 | -4 | 6 | -3 | -4 | -3 | 86*
CCc1ccccc1NC(=O)CN1CCN(C(=O)CNC(=O)Cc2cccc3ccccc23)CC1 | 0 | 8 | -7 | -5 | -1 | .
COc1ccc(NC(=O)CSc2ncn[nH]2)c([N+](=O)[O-])c1 | 0 | 8 | -2 | . | 0 | 29
COc1ccc(S(=O)(=O)N(C)[C@H]2C[C@H]3c4cc(Oc5ccccc5C)ccc4CCN3C(=O)[C@H]2[C@H](C)O)cc1 | . | 16 | 3 | 22 | 0 | .
CC(C)NS(=O)(=O)c1cccc2nsnc12 | 0 | -1 | 14* | -9 | -2 | 1
Cc1cc(-n2c(SCC(=O)NCCC3=CCCCC3)nc3n[nH]c(C)c3c2=N)ccc1Cl | 0 | 10 | -9 | . | 15* | 8
CCOC(=O)[C@]12CCCC=C1N(Cc1ccccc1)C(=O)[C@H](CC(=O)NCC13CC4CC(CC(C4)C1)C3)C2 | . | . | -8 | . | . | .
O=[N+]([O-])c1ccccc1N/N=C/c1c[nH]c2ccccc12 | 0 | 0 | -7 | 82* | 3 | 6
Cc1cc(SCC(=O)N2c3ccccc3NC(=O)CC2C)nc2ccccc12 (configuration not stated) | . | 8 | -8 | 22 | 0 | .
FC(F)(F)c1cccc(NC(=S)N2CCN(c3cccc(C(F)(F)F)c3)CC2)c1 | 0 | 2 | -7 | 0 | 9.2* | 1
Cc1ccc(C2C3CSCC=C3C(C#N)=C(N)C2(C#N)C#N)cc1 (configuration not stated) | 0 | 12 | 1 | . | -1 | 90*
Cc1cccc(-n2ncc3c2CCCC3NC(=O)c2cccs2)c1C (configuration not stated) | . | 5 | -6 | -12 | 0 | .
Cc1cc(C)cc(NC(=O)Nc2ccc(-n3ccc(C(F)(F)F)n3)cc2)c1 | 0 | 14 | -8 | 2 | 8.8* | 4
CCC(C(=O)NC1CCCC1)n1c(-c2ccnc3ccccc23)nc2ccccc21 (configuration not stated) | . | . | -8 | . | . | .
CC(C)[C@H](NC(=O)c1cccs1)C(=O)N1CCC[C@H]1C(=O)NCc1ccccc1 | . | . | -6 | . | . | .

Screens as filed in PubChem.
